From ChEMBL document CHEMBL1770123, “SPF32629A and SPF32629B: enantioselective synthesis, determination of absolute configuration, cytotoxicity and antibacterial evaluation” (Eur J Med Chem, 2011)
Values after ≈ are worked out from the molar mass of the structure shown. Active and inactive are the calls of the source. The calls are words filed in the database; no cut-off is given here.

Legend:
Staphylococcus aureus [1] = experiment: Antimicrobial activity against Staphylococcus aureus at 1000 ug/disc after 24 hrs by disc diffusion method; format: functional
A549 [2] = experiment: Cytotoxicity against human A549 cells assessed as cell death at 25 ug after 48 hrs by MTT assay; format: functional
Method in brief: (§1)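 A549 cells were grown in DMEM with 2 mmol L-glutamine, 10% FBS, penicillin (50 IU/mL) and streptomycin, at 37 °C and 5% CO2. 1×10^4 cells/well were plated and treated 24 h later with compound diluted in medium for 48 h. Controls were DMSO-matched and untreated wells. MTT 0.4 mg/mL in PBS was added for 4 h in the dark, then DMSO for 4 h. A540 was read and reported as % live cells relative to untreated.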

Staphylococcus aureus [3] = experiment: Antimicrobial activity against methicillin-resistant Staphylococcus aureus strain 2 TB4G at 1000 ug/disc after 24 hrs by disc diffusion method; format: functional
Method in brief: (§2)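 Disc diffusion on 2.4% Mueller-Hinton agar inoculated with the strain. Paper discs 6 mm across were loaded with test compound and placed on the agar. Plates were incubated at 37 °C for 24 h. Read-out was the diameter of the inhibition zone in mm.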

Escherichia coli [4] = experiment: Antimicrobial activity against Escherichia coli at 500 ug/disc after 24 hrs by disc diffusion method; format: functional; conditions: read-out: DIZ
A549 [5] = experiment: Cytotoxicity against human A549 cells assessed as cell death at 5 ug after 48 hrs by MTT assay; format: functional; method in brief: as §1
[6] = test system: Staphylococcus epidermidis; experiment: Antimicrobial activity against Staphylococcus epidermidis at 500 ug/disc after 24 hrs by disc diffusion method; format: functional; conditions: read-out: DIZ
Staphylococcus aureus [7] = experiment: Antimicrobial activity against methicillin-resistant Staphylococcus aureus strain 4 TB5G at 1000 ug/disc after 24 hrs by disc diffusion method; format: functional; method in brief: as §2
Staphylococcus aureus [8] = experiment: Antimicrobial activity against methicillin-resistant Staphylococcus aureus strain 4 TB5G at 500 ug/disc after 24 hrs by disc diffusion method; format: functional; method in brief: as §2
Listeria monocytogenes [9] = experiment: Antimicrobial activity against Listeria monocytogenes at 500 ug/disc after 24 hrs by disc diffusion method; format: functional
A549 [10] = experiment: Cytotoxicity against human A549 cells assessed as cell death at 10 ug after 48 hrs by MTT assay; format: functional; method in brief: as §1
Klebsiella pneumoniae [11] = experiment: Antimicrobial activity against Klebsiella pneumoniae at 500 ug/disc after 24 hrs by disc diffusion method; format: functional; conditions: read-out: DIZ
Staphylococcus aureus [12] = experiment: Antimicrobial activity against methicillin-resistant Staphylococcus aureus strain 2 TB4G at 500 ug/disc after 24 hrs by disc diffusion method; format: functional; method in brief: as §2
Staphylococcus aureus [13] = experiment: Antimicrobial activity against methicillin-resistant Staphylococcus aureus strain 1 TB3G at 500 ug/disc after 24 hrs by disc diffusion method; format: functional; method in brief: as §2
Salmonella typhimurium [14] = experiment: Antimicrobial activity against Salmonella Typhimurium at 500 ug/disc after 24 hrs by disc diffusion method; format: functional, Salmonella enterica subsp. enterica serovar Typhimurium; conditions: Salmonella enterica, read-out: DIZ
Listeria monocytogenes [15] = experiment: Antimicrobial activity against Listeria monocytogenes at 1000 ug/disc after 24 hrs by disc diffusion method; format: functional
A549 [16] = experiment: Cytotoxicity against human A549 cells after 48 hrs by MTT assay; format: functional, cell-based; conditions: A549, 48 h
Method in brief: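 A549 cells were kept in DMEM with 2 mM L-glutamine, 10% FBS, penicillin 50 IU/mL and streptomycin at 37 °C under 5% CO2. 1×10^4 cells per well were treated 24 h after seeding with compounds diluted in medium for 48 h. MTT (0.4 mg/mL in PBS) was added for 4 h in the dark, formazan was dissolved in DMSO for 4 h and absorbance read at 540 nm. Viability was expressed as % of untreated cells, and IC50 was derived.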

A549 [17] = experiment: Cytotoxicity against human A549 cells assessed as cell death at 1 ug after 48 hrs by MTT assay; format: functional; method in brief: as §1
Escherichia coli [18] = experiment: Antimicrobial activity against Escherichia coli at 1000 ug/disc after 24 hrs by disc diffusion method; format: functional; conditions: read-out: DIZ
[19] = test system: Staphylococcus epidermidis; experiment: Antimicrobial activity against Staphylococcus epidermidis at 1000 ug/disc after 24 hrs by disc diffusion method; format: functional; conditions: read-out: DIZ
Klebsiella pneumoniae [20] = experiment: Antimicrobial activity against Klebsiella pneumoniae at 1000 ug/disc after 24 hrs by disc diffusion method; format: functional; conditions: read-out: DIZ
Staphylococcus aureus [21] = experiment: Antimicrobial activity against methicillin-resistant Staphylococcus aureus strain 1 TB3G at 1000 ug/disc after 24 hrs by disc diffusion method; format: functional; method in brief: as §2
Salmonella typhimurium [22] = experiment: Antimicrobial activity against Salmonella Typhimurium at 1000 ug/disc after 24 hrs by disc diffusion method; format: functional, Salmonella enterica subsp. enterica serovar Typhimurium; conditions: Salmonella enterica, read-out: DIZ
Bacillus subtilis [23] = experiment: Antimicrobial activity against Bacillus subtilis at 1000 ug/disc after 24 hrs by disc diffusion method; format: functional; conditions: read-out: DIZ
Bacillus subtilis [24] = experiment: Antimicrobial activity against Bacillus subtilis at 500 ug/disc after 24 hrs by disc diffusion method; format: functional; conditions: read-out: DIZ
A549 [25] = experiment: Cytotoxicity against human A549 cells assessed as cell death at 2 ug after 48 hrs by MTT assay; format: functional; method in brief: as §1
Staphylococcus aureus [26] = experiment: Antimicrobial activity against Staphylococcus aureus at 500 ug/disc after 24 hrs by disc diffusion method; format: functional; method in brief: as §2
Salmonella typhimurium [27] = experiment: Antimicrobial activity against Salmonella Typhimurium after 24 hrs by microdilution method; format: functional, Salmonella enterica subsp. enterica serovar Typhimurium; conditions: Salmonella enterica
Method in brief: (§3)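 Growth was judged by turbidity, and the MIC was taken as the minimum concentration giving the lowest growth. Amikacin served as reference.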

Listeria monocytogenes [28] = experiment: Antimicrobial activity against Listeria monocytogenes after 24 hrs by microdilution method; format: functional; method in brief: as §3
Escherichia coli [29] = experiment: Antimicrobial activity against Escherichia coli after 24 hrs by microdilution method; format: functional; method in brief: as §3
Bacillus subtilis [30] = experiment: Antimicrobial activity against Bacillus subtilis after 24 hrs by microdilution method; format: functional; method in brief: as §3
Klebsiella pneumoniae [31] = experiment: Antimicrobial activity against Klebsiella pneumoniae after 24 hrs by microdilution method; format: functional; method in brief: as §3
Staphylococcus aureus [32] = experiment: Antimicrobial activity against Staphylococcus aureus after 24 hrs by microdilution method; format: functional; method in brief: as §3
Staphylococcus aureus [33] = experiment: Antimicrobial activity against methicillin-resistant Staphylococcus aureus strain 1 TB3G after 24 hrs by microdilution method; format: functional
Method in brief: (§4)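 Growth was judged by turbidity. The MIC was taken as the lowest concentration giving the lowest growth.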

Staphylococcus aureus [34] = experiment: Antimicrobial activity against methicillin-resistant Staphylococcus aureus strain 2 TB4G after 24 hrs by microdilution method; format: functional; method in brief: as §4
Staphylococcus aureus [35] = experiment: Antimicrobial activity against methicillin-resistant Staphylococcus aureus strain 4 TB5G after 24 hrs by microdilution method; format: functional; method in brief: as §4
[36] = test system: Staphylococcus epidermidis; experiment: Antimicrobial activity against Staphylococcus epidermidis after 24 hrs by microdilution method; format: functional; method in brief: as §3

Structure (SMILES) | Activity (A549 [2]) [%] | zone of inhibition at 500 µg/disc (Escherichia coli [4]) [mm] | Activity (A549 [5]) [%] | zone of inhibition at 500 µg/disc [6] [mm] | Activity (A549 [10]) [%] | zone of inhibition at 500 µg/disc (Klebsiella pneumoniae [11]) [mm] | zone of inhibition at 500 µg/disc (Salmonella typhimurium [14]) [mm] | IC50 (A549 [16]) [µM] | Activity (A549 [17]) [%] | zone of inhibition at 1000 µg/disc (Escherichia coli [18]) [mm] | zone of inhibition at 1000 µg/disc [19] [mm] | zone of inhibition at 1000 µg/disc (Klebsiella pneumoniae [20]) [mm] | zone of inhibition at 1000 µg/disc (Salmonella typhimurium [22]) [mm] | zone of inhibition at 1000 µg/disc (Bacillus subtilis [23]) [mm] | zone of inhibition at 500 µg/disc (Bacillus subtilis [24]) [mm] | Activity (A549 [25]) [%] | also measured
CC(C)CC(=O)O[C@H](c1ccccc1)c1cc(O)cc(=O)[nH]1 | 75.78 | 13 | 48.82 | 8 | 50.39 | 14 | 12 | 10 | 3.13 | 20 | 17 | 24 | 20 | 19 | 10 | 18.59 | diameter of the inhibition zone (DIZ) (Staphylococcus aureus [1]): inactive; diameter of the inhibition zone (DIZ) (Staphylococcus aureus [3]): inactive; diameter of the inhibition zone (DIZ) (Staphylococcus aureus [7]): inactive; diameter of the inhibition zone (DIZ) (Staphylococcus aureus [8]): inactive; diameter of the inhibition zone (DIZ) (Listeria monocytogenes [9]): inactive; diameter of the inhibition zone (DIZ) (Staphylococcus aureus [12]): inactive; diameter of the inhibition zone (DIZ) (Staphylococcus aureus [13]): inactive; diameter of the inhibition zone (DIZ) (Listeria monocytogenes [15]): inactive; diameter of the inhibition zone (DIZ) (Staphylococcus aureus [21]): inactive; diameter of the inhibition zone (DIZ) (Staphylococcus aureus [26]): inactive
CC(C)CC(=O)O[C@H](c1ccccc1)c1cc(O)c(C(=O)O)c(=O)[nH]1 | 78.76 | 10 | 44.92 | 12 | 77.84 | 9 | 9 | 8 | 10.46 | 18 | 20 | 20 | 20 | 15 | 8 | 30.76 | zone of inhibition at 1000 µg/disc (Staphylococcus aureus [1]; read-out: DIZ): 18 mm; MIC (Salmonella typhimurium [27]): > 100 µg/mL; zone of inhibition at 1000 µg/disc (Staphylococcus aureus [3]; read-out: DIZ): 10 mm; zone of inhibition at 1000 µg/disc (Staphylococcus aureus [7]; read-out: DIZ): 11 mm; zone of inhibition at 500 µg/disc (Staphylococcus aureus [8]; read-out: DIZ): 5 mm; zone of inhibition at 500 µg/disc (Listeria monocytogenes [9]; read-out: DIZ): 7 mm; MIC (Listeria monocytogenes [28]): 100 µg/mL (≈ 290 µM); zone of inhibition at 500 µg/disc (Staphylococcus aureus [12]; read-out: DIZ): 6 mm; MIC (Escherichia coli [29]): 50 µg/mL (≈ 145 µM); MIC (Bacillus subtilis [30]): 100 µg/mL (≈ 290 µM); MIC (Klebsiella pneumoniae [31]): > 100 µg/mL; zone of inhibition at 500 µg/disc (Staphylococcus aureus [13]; read-out: DIZ): 7 mm; zone of inhibition at 1000 µg/disc (Listeria monocytogenes [15]; read-out: DIZ): 15 mm; MIC (Staphylococcus aureus [32]): > 100 µg/mL; MIC (Staphylococcus aureus [33]): > 100 µg/mL; MIC (Staphylococcus aureus [34]): > 100 µg/mL; MIC (Staphylococcus aureus [35]): > 100 µg/mL; zone of inhibition at 1000 µg/disc (Staphylococcus aureus [21]; read-out: DIZ): 13 mm; MIC [36]: 25 µg/mL (≈ 72.4 µM); zone of inhibition at 500 µg/disc (Staphylococcus aureus [26]; read-out: DIZ): 11 mm
